{
  "source": "ChEMBL document CHEMBL1932935",
  "about": "“Synthesis and biological effects of some kynurenic acid analogs” (Bioorg Med Chem, 2011)",
  "key": {"Hippocampus": {"test_system": "Hippocampus", "experiment": "Antiexcitatory activity in rat hippocampus pyramidal CA1 region assessed as reduction in field excitatory postsynaptic potential at 16 uM by electrophysiologic method", "assay_type": "functional", "method_in_brief": "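Acute rat hippocampal slices; recording solution ACSF with 3 mM CaCl2 and 1.5 mM MgSO4, 1.5–2 mL/min flow, 34 °C. Schaffer collaterals stimulated; fEPSP amplitude recorded in CA1 pyramidal layer before, during and after bath application of compound in ACSF. Amplitudes normalized to 10-min control period; four slices per compound.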"}, "Mus musculus [1]": {"test_system": "Mus musculus", "experiment": "Toxicity in C57/BL6 mouse assessed as effect on movement velocity dosed intraperitoneally equimolar to 200 mg/kg KYNA-1 as single dose measured after 2 hrs by open field test", "assay_type": "organism-based, C57Bl/6", "parameters": "dose 200 mg/kg, route intraperitoneal", "conditions": "in vivo, ip", "method_in_brief": "(§1)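 Six-week-old male C57Bl/6 mice, dosed ip once daily at 5 mL/kg in distilled water adjusted to pH 6.5; saline controls. Acute testing was 2 h after a single dose; chronic testing was on day 9, 2 h after the last of 9 daily doses. Each mouse was placed in a black open-field box (48×48×40 cm) and video-tracked for 5 min, scoring ambulation time, mean velocity and rearings.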"}, "Mus musculus [2]": {"test_system": "Mus musculus", "experiment": "Toxicity in C57/BL6 mouse assessed as decrease in number of rearings dosed intraperitoneally equimolar to 200 mg/kg KYNA-1 for 9 days measured after 2 hrs post last dose by open field test", "assay_type": "organism-based, C57Bl/6", "parameters": "dose 200 mg/kg, route intraperitoneal", "conditions": "in vivo, ip", "method_in_brief": "as §1"}, "Mus musculus [3]": {"test_system": "Mus musculus", "experiment": "Toxicity in C57/BL6 mouse assessed as decrease in number of rearings dosed intraperitoneally equimolar to 200 mg/kg KYNA-1 as single dose measured after 2 hrs by open field test", "assay_type": "organism-based, C57Bl/6", "parameters": "dose 200 mg/kg, route intraperitoneal", "conditions": "in vivo, ip", "method_in_brief": "as §1"}, "Mus musculus [4]": {"test_system": "Mus musculus", "experiment": "Toxicity in C57/BL6 mouse assessed as effect on ambulation time dosed intraperitoneally equimolar to 200 mg/kg KYNA-1 as single dose measured after 2 hrs by open field test", "assay_type": "organism-based, C57Bl/6", "parameters": "dose 200 mg/kg, route intraperitoneal", "conditions": "in vivo, ip", "method_in_brief": "as §1"}, "Mus musculus [5]": {"test_system": "Mus musculus", "experiment": "Toxicity in C57/BL6 mouse assessed as effect on movement velocity dosed intraperitoneally equimolar to 200 mg/kg KYNA-1 for 9 days measured after 2 hrs post last dose by open field test", "assay_type": "organism-based, C57Bl/6", "parameters": "dose 200 mg/kg, route intraperitoneal", "conditions": "in vivo, ip", "method_in_brief": "as §1"}, "Mus musculus [6]": {"test_system": "Mus musculus", "experiment": "Toxicity in C57/BL6 mouse assessed as effect on ambulation time dosed intraperitoneally equimolar to 200 mg/kg KYNA-1 for 9 days measured after 2 hrs post last dose by open field test", "assay_type": "organism-based, C57Bl/6", "parameters": "dose 200 mg/kg, route intraperitoneal", "conditions": "in vivo, ip", "method_in_brief": "as §1"}, "Rattus norvegicus [7]": {"test_system": "Rattus norvegicus", "experiment": "Inhibition of NMDA in Wistar rat hippocampus pyramidal CA1 region assessed as reduction in amplitude of population spike at 200 mg/kg/day, ip up to 90 mins by electrophysologic method", "assay_type": "functional", "conditions": "1.5 h, read-out: INH, route intraperitoneal"}, "Mus musculus [8]": {"test_system": "Mus musculus", "experiment": "Toxicity in C57/BL6 mouse assessed as effect on ambulation time at 200 mg/kg, ip for 9 days measured after 2 hrs post last dose by open field test", "assay_type": "organism-based, C57Bl/6", "parameters": "dose 200 mg/kg, route intraperitoneal", "conditions": "in vivo", "method_in_brief": "as §1"}, "Mus musculus [9]": {"test_system": "Mus musculus", "experiment": "Toxicity in C57/BL6 mouse assessed as effect on movement velocity at 200 mg/kg, ip for 9 days measured after 2 hrs post last dose by open field test", "assay_type": "organism-based, C57Bl/6", "parameters": "dose 200 mg/kg, route intraperitoneal", "conditions": "in vivo", "method_in_brief": "as §1"}, "Mus musculus [10]": {"test_system": "Mus musculus", "experiment": "Toxicity in C57/BL6 mouse assessed as effect on movement velocity at 200 mg/kg, ip administered as single dose measured after 2 hrs by open field test", "assay_type": "organism-based, C57Bl/6", "parameters": "dose 200 mg/kg, route intraperitoneal", "conditions": "in vivo", "method_in_brief": "as §1"}, "Rattus norvegicus [11]": {"test_system": "Rattus norvegicus", "experiment": "Inhibition of NMDA in Wistar rat hippocampus pyramidal CA1 region assessed as reduction in amplitude of population spike at 200 mg/kg/day, ip measured up to 60 mins by electrophysologic method", "assay_type": "functional", "conditions": "1 h, read-out: INH, route intraperitoneal"}, "Mus musculus [12]": {"test_system": "Mus musculus", "experiment": "Toxicity in C57/BL6 mouse assessed as effect on ambulation time at 200 mg/kg, ip administered as single dose measured after 2 hrs by open field test", "assay_type": "organism-based, C57Bl/6", "parameters": "dose 200 mg/kg, route intraperitoneal", "conditions": "in vivo", "method_in_brief": "as §1"}, "Mus musculus [13]": {"test_system": "Mus musculus", "experiment": "Toxicity in C57/BL6 mouse assessed as decrease in number of rearings at 200 mg/kg, ip for 9 days measured after 2 hrs post last dose by open field test", "assay_type": "organism-based, C57Bl/6", "parameters": "dose 200 mg/kg, route intraperitoneal", "conditions": "in vivo", "method_in_brief": "as §1"}, "Mus musculus [14]": {"test_system": "Mus musculus", "experiment": "Toxicity in C57/BL6 mouse assessed as decrease in number of rearings at 200 mg/kg, ip administered as single dose measured after 2 hrs by open field test", "assay_type": "organism-based, C57Bl/6", "parameters": "dose 200 mg/kg, route intraperitoneal", "conditions": "in vivo", "method_in_brief": "as §1"}, "Rattus norvegicus [15]": {"test_system": "Rattus norvegicus", "experiment": "Inhibition of NMDA in intraperitoneally dosed Wistar rat hippocampus pyramidal CA1 region assessed as reduction in amplitude of population spike by electrophysologic method", "assay_type": "functional, organism-based"}},
  "note": "Activity calls are given as the source filed them. The calls are words filed in the database; no cut-off is given here.",
  "data": [
    {"smiles": "CN1CCCCC1CNC(=O)c1cc(=O)c2ccccc2[nH]1", "note": "(centres undefined)", "values": [
      {"measurement": "Activity", "setting": "Hippocampus", "result": "inactive"}
    ]},
    {"smiles": "Cl.O=C(NCCN1CCCC1)c1cc(O)c2ccccc2n1", "values": [
      {"measurement": "Activity", "setting": "Mus musculus [1]", "result": "Non-toxic"},
      {"measurement": "Activity", "setting": "Mus musculus [2]", "result": "Non-toxic"},
      {"measurement": "Activity", "setting": "Mus musculus [3]", "result": "Non-toxic"},
      {"measurement": "Activity", "setting": "Mus musculus [4]", "result": "Non-toxic"},
      {"measurement": "Activity", "setting": "Mus musculus [5]", "result": "Non-toxic"},
      {"measurement": "Activity", "setting": "Mus musculus [6]", "result": "Non-toxic"}
    ]},
    {"smiles": "Nc1ccccc1C(=O)C[C@H](N)C(=O)O.O=S(=O)(O)O", "values": [
      {"measurement": "Activity", "setting": "Mus musculus [1]", "result": "Non-toxic"},
      {"measurement": "Activity", "setting": "Mus musculus [2]", "result": "Toxic"},
      {"measurement": "Activity", "setting": "Hippocampus", "result": "inactive"},
      {"measurement": "Activity", "setting": "Mus musculus [3]", "result": "Toxic"},
      {"measurement": "Activity", "setting": "Mus musculus [4]", "result": "Non-toxic"},
      {"measurement": "Activity", "setting": "Mus musculus [5]", "result": "Non-toxic"},
      {"measurement": "Activity", "setting": "Mus musculus [6]", "result": "Non-toxic"}
    ]},
    {"smiles": "CN(C)CCCNC(=O)c1cc(O)c2ccccc2n1.Cl", "values": [
      {"measurement": "Activity", "setting": "Mus musculus [1]", "result": "Non-toxic"},
      {"measurement": "Activity", "setting": "Mus musculus [2]", "result": "Non-toxic"},
      {"measurement": "Activity", "setting": "Mus musculus [3]", "result": "Non-toxic"},
      {"measurement": "Activity", "setting": "Mus musculus [4]", "result": "Non-toxic"},
      {"measurement": "Activity", "setting": "Mus musculus [5]", "result": "Non-toxic"},
      {"measurement": "Activity", "setting": "Mus musculus [6]", "result": "Non-toxic"}
    ]},
    {"smiles": "O=C(NCCN1CCCC1)c1cc(=O)c2ccccc2[nH]1", "values": [
      {"measurement": "Activity", "setting": "Hippocampus", "result": "inactive"}
    ]},
    {"smiles": "O=C(c1cc(=O)c2ccccc2[nH]1)N1CCN(Cc2ccccc2)CC1", "values": [
      {"measurement": "Activity", "setting": "Hippocampus", "result": "inactive"}
    ]},
    {"smiles": "CN(C)CCNC(=O)c1cc(O)c2ccccc2n1.Cl", "values": [
      {"measurement": "inhibition in vivo at 200 mg/kg/day", "setting": "Rattus norvegicus [7]", "result": 30, "unit": "%"},
      {"measurement": "Activity", "setting": "Mus musculus [8]", "result": "Non-toxic"},
      {"measurement": "Activity", "setting": "Mus musculus [9]", "result": "Non-toxic"},
      {"measurement": "Activity", "setting": "Mus musculus [10]", "result": "Non-toxic"},
      {"measurement": "inhibition in vivo at 200 mg/kg/day", "setting": "Rattus norvegicus [11]", "result": 25, "unit": "%"},
      {"measurement": "Activity", "setting": "Hippocampus", "result": 50, "unit": "%"},
      {"measurement": "Activity", "setting": "Mus musculus [12]", "result": "Non-toxic"},
      {"measurement": "Activity", "setting": "Mus musculus [13]", "result": "Non-toxic"},
      {"measurement": "Activity", "setting": "Mus musculus [14]", "result": "Toxic"}
    ]},
    {"smiles": "O=C(O)c1cc(=O)c2ccccc2[nH]1", "note": "[TRANSTORINE]", "values": [
      {"measurement": "Activity", "setting": "Hippocampus", "result": 70, "unit": "%"}
    ]},
    {"smiles": "CN(C)CCCNC(=O)c1cc(=O)c2ccccc2[nH]1", "values": [
      {"measurement": "Activity", "setting": "Hippocampus", "result": "inactive"},
      {"measurement": "inhibition", "setting": "Rattus norvegicus [15]", "result": "inactive"}
    ]},
    {"smiles": "O=C(NCCN1CCCCC1)c1cc(=O)c2ccccc2[nH]1", "values": [
      {"measurement": "Activity", "setting": "Hippocampus", "result": "inactive"}
    ]},
    {"smiles": "CN1CCN(C(=O)c2cc(=O)c3ccccc3[nH]2)CC1", "values": [
      {"measurement": "Activity", "setting": "Hippocampus", "result": "inactive"}
    ]},
    {"smiles": "O=C(NCCN1CCOCC1)c1cc(=O)c2ccccc2[nH]1", "values": [
      {"measurement": "Activity", "setting": "Hippocampus", "result": "inactive"}
    ]},
    {"smiles": "O=C(c1cc(=O)c2ccccc2[nH]1)N1CCNCC1", "values": [
      {"measurement": "Activity", "setting": "Hippocampus", "result": "inactive"}
    ]},
    {"smiles": "CCN(CC)CCNC(=O)c1cc(=O)c2ccccc2[nH]1", "values": [
      {"measurement": "Activity", "setting": "Hippocampus", "result": "inactive"}
    ]}
  ]
}
